Reference: ChEMBL document CHEMBL1155468, “Syntheses and evaluation of anticonvulsant profile and teratogenicity of novel amide derivatives of branched aliphatic carboxylic acids with 4-aminobenzensulfonamide” (J Med Chem, 2010)
Activity calls are given as the source filed them. The calls are words filed in the database; no cut-off is given here.

Tests used:
Mus musculus [1] = assay: Neurotoxicity in CF1 albino mouse assessed as motor impairment at 30 mg/kg, ip after 0.5 hrs; format: toxicity, organism-based; design: dose 30 mg/kg, route intraperitoneal; conditions: in vivo
Mus musculus [2] = assay: Neurotoxicity in CF1 albino mouse assessed as motor impairment at 100 mg/kg, ip after 0.5 hrs; format: toxicity, organism-based; design: dose 100 mg/kg, route intraperitoneal; conditions: in vivo
Mus musculus [3] = assay: Anticonvulsant activity in CF1 albino mouse assessed as inhibition of maximal electroshock-induced seizures at 300 mg/kg, ip after 4 hrs; format: functional, organism-based; design: dose 300 mg/kg
Method in brief: (§1)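 Test compounds suspended in 0.5% methylcellulose and given ip to adult male CF no. 1 albino mice (18-25 g) at 0.01 mL/g body weight before maximal electroshock challenge.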

Mus musculus [4] = assay: Anticonvulsant activity in CF1 albino mouse assessed as inhibition of maximal electroshock-induced seizures at 30 mg/kg, ip after 4 hrs; format: functional, organism-based; design: dose 30 mg/kg; method in brief: as §1
Mus musculus [5] = assay: Teratogenic effect in SWV mouse assessed as live fetuses at 325 mg/kg, ip administered on morning of day 8 of gestation; format: toxicity, organism-based; design: dose 325 mg/kg, route intraperitoneal; conditions: in vivo
Mus musculus [6] = assay: Anticonvulsant activity in CF1 albino mouse assessed as inhibition of subcutaneous pentylenetetrazole-induced seizures at 300 mg/kg, ip after 4 hrs; format: functional, organism-based; design: dose 300 mg/kg
Method in brief: (§2)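 Adult male CF no. 1 albino mice (18-25 g) dosed ip with compound suspended in 0.5% methylcellulose (0.01 mL/g). Convulsant: pentylenetetrazol dissolved in 0.9% saline as a 0.85% solution for mice, given subcutaneously.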

Mus musculus [7] = assay: Anticonvulsant activity in CF1 albino mouse assessed as inhibition of maximal electroshock-induced seizures at 300 mg/kg, ip after 0.5 hrs; format: functional, organism-based; design: dose 300 mg/kg; method in brief: as §1
Mus musculus [8] = assay: Anticonvulsant activity in CF1 albino mouse assessed as inhibition of subcutaneous pentylenetetrazole-induced seizures at 100 mg/kg, ip after 4 hrs; format: functional, organism-based; design: dose 100 mg/kg; method in brief: as §2
Mus musculus [9] = assay: Anticonvulsant activity in CF1 albino mouse assessed as inhibition of subcutaneous pentylenetetrazole-induced seizures at 30 mg/kg, ip after 4 hrs; format: functional, organism-based; design: dose 30 mg/kg; method in brief: as §2
Mus musculus [10] = assay: Anticonvulsant activity in CF1 albino mouse assessed as inhibition of maximal electroshock-induced seizures at 30 mg/kg, ip after 0.5 hrs; format: functional, organism-based; design: dose 30 mg/kg; method in brief: as §1
Mus musculus [11] = assay: Anticonvulsant activity in CF1 albino mouse assessed as inhibition of subcutaneous pentylenetetrazole-induced seizures at 30 mg/kg, ip after 0.5 hrs; format: functional, organism-based; design: dose 30 mg/kg; method in brief: as §2
Mus musculus [12] = assay: Anticonvulsant activity in CF1 albino mouse assessed as inhibition of maximal electroshock-induced seizures at 100 mg/kg, ip after 0.5 hrs; format: functional, organism-based; design: dose 100 mg/kg; method in brief: as §1
Rattus norvegicus = assay: Neurotoxicity in Sprague-Dawley rat assessed as motor impairment at 30 mg/kg, po after 0.25 to 4 hrs; conditions: in vivo
Mus musculus [13] = assay: Teratogenic effect in SWV mouse assessed as live fetuses at 164 mg/kg, ip administered on morning of day 8 of gestation; format: toxicity, organism-based; design: dose 164 mg/kg, route intraperitoneal; conditions: in vivo
Mus musculus [14] = assay: Anticonvulsant activity in CF1 albino mouse assessed as inhibition of subcutaneous pentylenetetrazole-induced seizures at 300 mg/kg, ip after 0.5 hrs; format: functional, organism-based; design: dose 300 mg/kg; method in brief: as §2
Mus musculus [15] = assay: Teratogenic effect in SWV mouse assessed as fetuses with neural tube deffects at 537 mg/kg, ip administered on morning of day 8 of gestation; format: toxicity, organism-based; design: dose 537 mg/kg, route intraperitoneal; conditions: in vivo
Mus musculus [16] = assay: Teratogenic effect in SWV mouse assessed as fetuses with neural tube deffects at 325 mg/kg, ip administered on morning of day 8 of gestation; format: toxicity, organism-based; design: dose 325 mg/kg, route intraperitoneal; conditions: in vivo
Mus musculus [17] = assay: Teratogenic effect in SWV mouse assessed as resorptions at 325 mg/kg, ip administered on morning of day 8 of gestation; format: toxicity, organism-based; design: dose 325 mg/kg, route intraperitoneal; conditions: in vivo
Mus musculus [18] = assay: Anticonvulsant activity in CF1 albino mouse assessed as inhibition of subcutaneous pentylenetetrazole-induced seizures at 100 mg/kg, ip after 0.5 hrs; format: functional, organism-based; design: dose 100 mg/kg; method in brief: as §2
Mus musculus [19] = assay: Teratogenic effect in SWV mouse assessed as live fetuses at 537 mg/kg, ip administered on morning of day 8 of gestation; format: toxicity, organism-based; design: dose 537 mg/kg, route intraperitoneal; conditions: in vivo
Mus musculus [20] = assay: Teratogenic effect in SWV mouse assessed as fetuses with neural tube deffects at 164 mg/kg, ip administered on morning of day 8 of gestation; format: toxicity, organism-based; design: dose 164 mg/kg, route intraperitoneal; conditions: in vivo
Mus musculus [21] = assay: Teratogenic effect in SWV mouse assessed as resorptions at 537 mg/kg, ip administered on morning of day 8 of gestation; format: toxicity, organism-based; design: dose 537 mg/kg, route intraperitoneal; conditions: in vivo
Mus musculus [22] = assay: Neurotoxicity in CF1 albino mouse assessed as motor impairment at 100 mg/kg, ip after 4 hrs; format: toxicity, organism-based; design: dose 100 mg/kg, route intraperitoneal; conditions: in vivo
Mus musculus [23] = assay: Teratogenic effect in SWV mouse assessed as resorptions at 164 mg/kg, ip administered on morning of day 8 of gestation; format: toxicity, organism-based; design: dose 164 mg/kg, route intraperitoneal; conditions: in vivo
Mus musculus [24] = assay: Teratogenic effect in SWV mouse assessed as resorptions at 805 mg/kg, ip administered on morning of day 8 of gestation; format: toxicity, organism-based; design: dose 805 mg/kg, route intraperitoneal; conditions: in vivo
Mus musculus [25] = assay: Neurotoxicity in CF1 albino mouse assessed as motor impairment at 300 mg/kg, ip after 4 hrs; format: toxicity, organism-based; design: dose 300 mg/kg, route intraperitoneal; conditions: in vivo
Mus musculus [26] = assay: Neurotoxicity in CF1 albino mouse assessed as motor impairment at 30 mg/kg, ip after 4 hrs; format: toxicity, organism-based; design: dose 30 mg/kg, route intraperitoneal; conditions: in vivo
Mus musculus [27] = assay: Neurotoxicity in CF1 albino mouse assessed as motor impairment at 300 mg/kg, ip after 0.5 hrs; format: toxicity, organism-based; design: dose 300 mg/kg, route intraperitoneal; conditions: in vivo

**Q.** Which Activity (Mus musculus [1]) does the source give for `CCC(CC(C)C)C(=O)Nc1ccc(S(N)(=O)=O)cc1` (stereo not drawn) here?
**A.** The Activity was “Non-toxic”.

**Q.** What about the Activity (Mus musculus [2]) of the same compound?
**A.** The Activity was “Non-toxic”.

**Q.** And the Activity (Mus musculus [3])?
**A.** The Activity was “Active”.

**Q.** And the Activity (Mus musculus [4])?
**A.** The Activity was “inactive”.

**Q.** And the Activity (Mus musculus [5])?
**A.** Its Activity is 50.4%.

**Q.** And the Activity (Mus musculus [6])?
**A.** Its Activity is “inactive”.

**Q.** And the Activity (Mus musculus [7])?
**A.** Its Activity is “inactive”.

**Q.** And the Activity (Mus musculus [8])?
**A.** The Activity was “inactive”.

**Q.** And the Activity (Mus musculus [9])?
**A.** Its Activity is “inactive”.

**Q.** What about the Activity (Mus musculus [10]) of the same compound?
**A.** The Activity was “inactive”.

**Q.** And the Activity (Mus musculus [11])?
**A.** Its Activity is “inactive”.

**Q.** And the Activity (Mus musculus [12])?
**A.** Its Activity is “inactive”.

**Q.** What about the Activity (Rattus norvegicus) of the same compound?
**A.** The Activity was “Non-toxic”.

**Q.** What about the Activity (Mus musculus [13]) of the same compound?
**A.** Its Activity is 95.4%.

**Q.** What about the Activity (Mus musculus [14]) of the same compound?
**A.** The Activity was “inactive”.

**Q.** And the Activity (Mus musculus [15])?
**A.** Its Activity is 50%.

**Q.** And the Activity (Mus musculus [16])?
**A.** The Activity was 22.7%.

**Q.** And the Activity (Mus musculus [17])?
**A.** Its Activity is 49.6%.

**Q.** What about the Activity (Mus musculus [18]) of the same compound?
**A.** Its Activity is “inactive”.

**Q.** What about the Activity (Mus musculus [19]) of the same compound?
**A.** The Activity was 3.8%.

**Q.** What about the Activity (Mus musculus [20]) of the same compound?
**A.** Its Activity is 0.9%.

**Q.** And the Activity (Mus musculus [21])?
**A.** The Activity was 96.2%.

**Q.** And the Activity (Mus musculus [22])?
**A.** The Activity was “Non-toxic”.

**Q.** And the Activity (Mus musculus [23])?
**A.** Its Activity is 6.6%.

**Q.** And the Activity (Mus musculus [24])?
**A.** The Activity was 100%.

**Q.** What about the Activity (Mus musculus [25]) of the same compound?
**A.** The Activity was “Non-toxic”.

**Q.** What about the Activity (Mus musculus [26]) of the same compound?
**A.** The Activity was “Non-toxic”.

**Q.** What about the Activity (Mus musculus [27]) of the same compound?
**A.** Its Activity is “Non-toxic”.
